rRNA inh HTS: inhibitors of bacterial rRNA selective over humanized ribosomes; GFP signal change (wild-type ribosome), % (test concentration not listed); AID 720706; E. coli WT GFP vs humanized-ribosome RFP mutants, fluorescence, 24 h; active compounds read low; DMSO median 0, no signal -100; actives 1.6% (n = 350,000);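 active = significant combined selectivity score with lowered wild-type GFP, culture density cut under 30%, mutant RFP and density less affected; inactive = any of these conditions unmet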
SIRT5 inh: inhibitors of human sirtuin-5 desuccinylase. actives 1.1% (n = 330,000). AID 652115. Purified SirT5, succinyl-peptide AMC, trypsin-coupled fluorescence. inhibition, % at 15 µM. Q9NXA8; in the data active = inhibition above about 15%
Target sequence (Q9NXA8 whole entry, looked up): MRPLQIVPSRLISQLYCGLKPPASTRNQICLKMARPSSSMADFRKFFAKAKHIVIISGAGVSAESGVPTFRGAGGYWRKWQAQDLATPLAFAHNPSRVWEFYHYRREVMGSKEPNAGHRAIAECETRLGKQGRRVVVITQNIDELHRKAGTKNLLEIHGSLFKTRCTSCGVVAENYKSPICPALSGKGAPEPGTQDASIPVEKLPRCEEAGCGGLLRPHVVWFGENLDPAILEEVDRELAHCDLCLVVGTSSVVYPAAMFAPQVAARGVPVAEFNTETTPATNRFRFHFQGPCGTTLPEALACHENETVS
S100A4 MyoIIA: inhibitors of human S100A4 binding to myosin IIA peptide; inhibition, % at 10.7 µM; AID 652163; actives 0.14% (n = 360,000); S100A4/TAMRA-MyoIIA peptide fluorescence polarization;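 active = mean inhibition of at least 70% across replicates, with every replicate also reaching that level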
Target sequence (P26447 whole entry, looked up): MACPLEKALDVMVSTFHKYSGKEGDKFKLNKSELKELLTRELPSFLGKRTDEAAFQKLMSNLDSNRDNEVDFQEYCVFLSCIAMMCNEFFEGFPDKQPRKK
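Test system – S100A4 monomer (human) · Compound – single-point compound testing · Schedule – 5 min incubation before reading · Probe or stimulus – TAMRA-labelled myosin IIA heavy-chain peptide probe, 5 nM · Benchmarks – neutral control DMSO, positive control TFP · Medium – Calcium-containing HEPES buffer, pH 7.2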
Cneo AK release: causes C. neoformans cell lysis | adenylate kinase release luminescence, 4 h; normalised: neutral wells 0, clomiphene wells 100 | lysis activity, % at 15 µM | actives 0.2% (n = 360,000) | AID 651654;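 active = mean lysis activity across replicates of at least 80%, whatever share of replicates individually reach that level; inactive = mean lysis activity below 80%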
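Assay system: log-phase C. neoformans yeast / Quantity: yeast cell density of 5 × 10^6 cells/mL / Medium: fresh YPD growth medium / Compound: single dose / Timing: static 4 h at 37 °C with compound, 1 h detection / Measured by: adenylate kinase release luminescence / Read-out: lysis from increased AK signal / Benchmarks: Clomiphene as positive lysis control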
Statin myotox sup: protects C2C12 myotubes from simvastatin toxicity; actives 0.78% (n = 330,000); AID 602340; ATP luminescence, 48 h; scaled: DMSO 0, geranylgeraniol control 100; rescue of ATP level, % at 7.49 µM;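 active = mean ATP rescue above about 67%, or every replicate alone reaching that limit, limit read from the data, passing the limit was not always enough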;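 note: myotubes were challenged with 10 µM simvastatin during compound exposure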
PGC1a acetyl inh: PGC1a acetylation modulation, inhibitor mode | U2OS PGC1a acetylation, AlphaScreen anti-acetyl-lysine; with virally co-expressed GCN5 acetyltransferase | inhibition, % at 15.6 µM | actives 0.17% (n = 350,000);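 active = every replicate shows inhibition of at least 40%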
Hits are given with their value; - = inactive; . = no result shown. Shown are actives, neighbours in structure and some others; about 3% of the full set was active somewhere.

SMILES	rRNA inh HTS	SIRT5 inh	S100A4 MyoIIA	Cneo AK release	Statin myotox sup	PGC1a acetyl inh
Cn1nc(-c2ccccc2)cc1NC(=O)Nc1ccc(C(C)(C)C)cc1	-	-	-	.	.	.
Brc1ccc(-n2cnc(-c3ccccc3)c2)cc1	-15	-	-	-	-	-
C(=N\Nc1nc2ccccc2s1)/c1ccccn1	-29.5	-	-	.	.	.
COc1ccc(C#Cc2ccc3c(c2)O[C@H](CN(C)C(C)=O)[C@@H](C)CN([C@@H](C)CO)S3(=O)=O)cc1	-	-	-	98	-	-
CO[C@H]1CN(C)C(=O)c2ccc(NC(=O)CC(F)(F)F)cc2OC[C@@H](C)N(CC2CC2)C[C@@H]1C	-	.	.	.	.	.
COc1ccc(C(=O)N2CCN(C(=O)c3cc(OC)c(OC)c(OC)c3)CC2)cc1	.	.	.	-	108	-
Cc1ccc(S(=O)(=O)N(C)C[C@H]2Oc3c(NC(=O)NC4CCCCC4)cccc3C(=O)N([C@@H](C)CO)C[C@@H]2C)cc1	-	-	-	-	-	-
CCC(=O)NC(c1ccccc1)c1c(O)ccc2ccccc12 (stereo not drawn)	-32.5	-	-	-	-	-
COc1ccc(NC(=O)N(C)C[C@@H]2Oc3ncc(C#CC(C)C)cc3C(=O)N([C@@H](C)CO)C[C@@H]2C)cc1	-	-	-	-	-	-
Cc1noc(C)c1S(=O)(=O)Nc1ccc2c(c1)CC(=O)N([C@@H](C)CO)C[C@H](C)[C@@H](CN(C)S(C)(=O)=O)O2	-	.	.	-	-	-
CC(=O)N(C)C[C@@H]1Oc2ncc(-c3cccc(C#N)c3)cc2C(=O)N([C@H](C)CO)C[C@H]1C	-	-	-	-	-	-
COc1ccc(S(=O)(=O)N(C)C[C@H]2OCCCC[C@H](C)Oc3ccc(NS(=O)(=O)c4ccc(Cl)cc4)cc3C(=O)N([C@@H](C)CO)C[C@@H]2C)cc1	-	.	-	.	.	-
CCN(CC)S(=O)(=O)c1ccc(-n2c(=O)c(C(C)C)c(C)n2C)cc1	-	-	-	-	87	-
CC(C)(C)S(=O)(=O)N1Cc2cc(=O)n(Cc3ccccc3)c(CCO)c2[C@H]1CCO	-	-	-	-	-	-
Cc1ccc(S(=O)(=O)NCC[C@H]2CC[C@H](NC(=O)Nc3cccc(F)c3)[C@H](CO)O2)cc1	-	-	-	-	-	-
C[C@@H]1CN([C@@H](C)CO)C(=O)c2cc(NC(=O)CCN3CCOCC3)ccc2O[C@H]1CN(C)Cc1ccc(C(F)(F)F)cc1	-	26	-	-	-	-
O=C(NC1Cc2ccccc2C1)[C@H]1[C@H](CO)[C@H]2Cn3c(ccc(-c4ccccc4F)c3=O)[C@@H]1N2	-	-	-	-	-	-
C=CC[C@]12N=C(c3ccc(OCCCO)cc3)O[C@H]1c1ccccc1CN(Cc1ccccc1)C2=O	.	-	-	-	.	-
COc1ccc(CCN2C(=O)CC(Cc3cccc(C)c3)C2=O)cc1OC (stereo not drawn)	-	-	-	.	.	-
Cc1cccc(NC(=S)N2CCN(C(=O)c3ccco3)CC2)c1C	-	-	-	-	-	.
Cc1ccc2nc(N/N=C/c3ccco3)cc(C)c2c1	-20	-	-	-	.	.
COc1ccccc1-c1cnc2c(c1)C(=O)N([C@@H](C)CO)C[C@H](C)[C@@H](CN(C)Cc1cncnc1)O2	-	-	-	-	-	-
C[C@@H]1CN([C@H](C)CO)C(=O)c2cc(C#CCN(C)C)cnc2O[C@H]1CN(C)Cc1ccccc1	-	-	-	-	-	-
COc1cc(C=NNc2ccc(S(=O)(=O)Nc3ccccc3C(=O)O)cc2[N+](=O)[O-])ccc1O	-	22	-	-	-	-
CCNC(=O)C[C@H]1CC[C@H](NC(=O)NC2CCCCC2)[C@@H](CO)O1	-	-	-	107	-	-
SMILES	rRNA inh HTS	SIRT5 inh	S100A4 MyoIIA	Cneo AK release	Statin myotox sup	PGC1a acetyl inh
N#CC1(NC(=O)CSc2nc3ccc([N+](=O)[O-])cc3s2)CCCCC1	-17	-	-	.	-	.
CCOC(=O)c1sc(N2C(=O)C(O)=C(C(=O)c3ccco3)C2c2ccc(C)o2)nc1C (stereo not drawn)	-	.	-	-	-	.
C/C=C/c1ccc([C@@H]2[C@H]3CN(S(=O)(=O)c4ccc(F)cc4)CCCCN3[C@H]2CO)cc1	-	16	-	-	-	-
CN(CCOc1ccccc1Cl)Cc1ccccc1	-	-	-	-	-	-
COc1ccc(C=O)cc1CSc1nnc(COc2cccc3cccnc23)o1	.	.	.	-	138.0	-
COC(=O)Cc1[nH]n(-c2nc3ccccc3s2)c(=O)c1C(C)=Nc1ccc(C)cc1	-25.9	-	-	.	.	-
CCCc1cc(C(F)(F)F)c(C#N)c(=O)[nH]1	.	.	.	-	-	-
COc1ccc(Cl)cc1NC(=O)CC(C)=O	.	.	.	-	91.7	-
Cc1ccccc1NC(=S)N/N=C/c1ccc(O)cc1O	-	16	-	-	-	-
O=S(=O)(c1ccccc1)N1CCCCN2[C@@H](CO)[C@H](c3ccc(-c4ccccc4F)cc3)[C@@H]2C1	-	-	.	-	-	-
COc1ccc(S(=O)(=O)N(C)C[C@@H]2Oc3c(NC(=O)c4ccc(-c5nccs5)cc4)cccc3C(=O)N([C@H](C)CO)C[C@@H]2C)cc1	-	-	-	-	.	-
Cc1ccc2nc(SCC(=O)c3ccc4c(c3)OCO4)[nH]c2c1	-23	.	-	-	-	-
COc1cc2c(cc1OC)CN(C(=O)/C=C/c1ccc([N+](=O)[O-])cc1)CC2	-17	-	-	-	-	.
NC(=S)NN=C1CCC(C2CCCCC2)CC1 (stereo not drawn)	-45	-	-	-	-	-
Cn1c(CSc2nc3ccccc3s2)nc2ccccc21	.	.	.	-	-	-
CC(=O)C1=C(C)Nc2ncnn2C1c1ccccc1OCc1ccccc1 (stereo not drawn)	.	.	.	-	114	-
O=C(C[C@@H]1C[C@@H]2c3cc(NC(=O)Nc4ccccc4F)ccc3O[C@@H]2[C@@H](CO)O1)NCc1ccc(Oc2ccccc2)cc1	-	-	-	-	-	83.8
CCC(Sc1nc2n[nH]c(C)c2c(=N)n1-c1ccc(C)c(Cl)c1)C(=O)N1CCOCC1 (stereo not drawn)	.	.	.	-	96.0	-
